{"data": "Experimental data from different studies", "effect on": "cell growth or viability", "note": "Compare with care: the assays were run in different laboratories."}
{"SMILES": "CC(=O)N[C@H]1[C@@H](O[C@@H]2O[C@H](C[C@@H](O)[C@H]3O[C@@H](n4ccc(=O)[nH]c4=O)[C@H](O)[C@@H]3O)[C@H](O)[C@H](O)[C@H]2NC(=O)/C=C/CCCCCCCCCC(C)C)O[C@H](CO)[C@@H](O)[C@@H]1O", "cell line": "MCF-10A", "technique": "WST-1", "measurement": "IC50", "result": "250 nM"}
{"SMILES": "N.N.[Cl][Pt][Cl]", "cell line": "MCF-10A", "technique": "MTT", "time": "48 h", "setting": "dark", "measurement": "IC50", "result": "34600 nM"}
{"SMILES": "Cc1ccc(NC(=O)c2ccc(CN3CCN(C)CC3)cc2)cc1Nc1nccc(-c2cccnc2)n1", "cell line": "K562", "technique": "MTT", "tested at": "0.2 µM", "measurement": "viability", "result": "41.6%"}
{"SMILES": "Cc1ncsc1-c1ccc([C@H](C)NC(=O)[C@@H]2C[C@@H](O)CN2C(=O)[C@@H](c2cc(N3CCC(CN4CCC(OC5CC(Oc6cc(N7C8CCC7CN(c7cc(-c9ccccc9O)nnc7N)C8)ccn6)C5)CC4)CC3)no2)C(C)C)cc1 (some centres unmarked)", "cell line": "VCaP", "technique": "ATP luminescence", "time": "7 days", "measurement": "IC50", "result": "4.3 nM"}
{"SMILES": "CN(C)c1ccc(C(=O)NCCCCCCC(=O)NO)cc1", "cell line": "OCI-Ly1", "technique": "ATP luminescence", "tested at": "0.5 µM", "time": "5 days", "measurement": "viability", "result": "62.3%"}
{"SMILES": "CC[C@H](C)[C@@H]([C@@H](CC(=O)N1CCC[C@H]1[C@H](OC)[C@@H](C)C(=O)N[C@H](C)[C@@H](O)c1ccccc1)OC)N(C)C(=O)[C@@H](NC(=O)[C@H](C(C)C)N(C)C(=O)OCc1ccc(NC(=O)[C@H](CCCNC(N)=O)NC(=O)[C@@H](NC(=O)CCOCCOCCOCCOCCC(=O)N[C@@H]2CSSC[C@H](C(=O)O)NC(=O)CNC(=O)[C@@H](CCCNC(=N)N)NC(=O)CNC(=O)[C@@H](C(C)C)NC(=O)CNC(=O)[C@@H](C)NC(=O)[C@@H](CCCNC(=N)N)NC2=O)C(C)C)cc1)C(C)C", "cell line": "4T1", "technique": "resazurin", "time": "24 h", "measurement": "IC50", "result": "500 nM"}
{"SMILES": "N.N.[Cl][Pt][Cl]", "cell line": "K562", "technique": "ATP luminescence", "tested at": "10 µM", "time": "72 h", "measurement": "inhibition", "result": "97%"}
{"SMILES": "CC[C@H](C)[C@@H]([C@@H](CC(=O)N1CCC[C@H]1[C@H](OC)[C@@H](C)C(=O)N[C@H](C)[C@@H](O)c1ccccc1)OC)N(C)C(=O)[C@@H](NC(=O)[C@@H](NC)C(C)C)C(C)C", "cell line": "4T1", "technique": "CCK-8", "measurement": "IC50", "result": "0.294 nM"}
